The text below walks through data of the RNAGym collection of RNA variant scans (doi:10.1126/science.aae0568).

Fewer inactive variants are shown than the library holds.

The labels stand for the following.
B1: tRNA (parent)
chain: GUUCCGUUGGCGUAAUGGUAACGCGUCUCCCUCCUAAGGAGAAGACUGCGGGUUCGAGUCCCGUACGGAACG

The variants in the series derive from B1. The experiment in a line: yeast fitness relative to wild type (ratio to wild type); higher = fitter; tRNA-Arg(CCU), competitive growth, 37 C, YPD. The essentials: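 A pool of Saccharomyces cerevisiae strains, each with a tRNA-Arg(CCU) gene variant at the native genomic locus, was competed in YPD at 37°C for 24 hours across six parallel replicates. The variants had been chemically synthesised at a 3% per-site mutation rate over 69 sites, and gene amplicons before and after competition were read by 100-nucleotide paired-end sequencing. Darwinian fitness relative to wild type rested on changes in genotype frequencies. Genotypes required ≥ 100 starting reads, and estimates < 0.5 were set to 0.5.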
For the variant GUUCCGUUGGCGUAAUGGUAACGCGUCUCCCUCCUAAGGAGAAGACUGCGGGUUCGAGUUUCGUACGGAACG, the yeast fitness was 0.717.
Regarding GUUCCCUUGGCGUAAUGGUAACGCGUCUCCCUCCUAAGGAGAAGACCGCGGGUUCGAGUCCCGUACGGAACG, the yeast fitness turned out to be 1.01.
The same measure for GUUCCGUUGGCGUAAUGGUAACGCGUCUCCCUUCUAAGGAAAAGACUGCGGGUUCGAGUCGCGUACGGAACG: not above 0.5; for GUUCCGUUGGCGUAAUGGUAACCGGUCUCCCUCCUAAGGAGAAGACUGCAGGUUCGAGUCCCGUACGGAACG: 0.585.
Consider GUUCCGUUGGCGUAAUGGUAACGCCUCUGCCUCCUAAGGAGAAGAGUGCGGGUUCGAGUCCCGUACGGAACG, for which the yeast fitness is not above 0.5.
In the case of GUUCCGUUGGCGUAAUGGUAACGCGUCUCCCUCUUAAGGAGAAGACUGCAGGUUCGAGUCCCGUACGGAACG, the yeast fitness came out at 0.67.
Take GUUCCGUUGGCGUAAUGGUAACGCGUCUCCCUCCUAAGGAGAAGACUGCGGGUUCCAGUCCUGUACGGAUCG: the yeast fitness came out at 0.598.
GUUCCGUUGGCGUCAUGGUAAGGCGUCUCCCUCCUAAGGAGAAGACUGCGGGUUCGAGUCCCCUACGGAACG: the yeast fitness is not above 0.5.
For the variant GUUCCGCUCGCGUAAUGGUAACGCGUCUCCCUCCUAAGGAGAAGACUGCGGGUUCGAGUCCCGUACGGAACG, the yeast fitness came to 0.729.
Regarding GCUCCGUUGGCGUAAUGGUUACGCGUCUCCCUCCUAAGGAGAAGACUGCGGGUUCGAGUCACGUACAGAACG, the yeast fitness is not above 0.5.
As for GUUCCGUUGGAGUAAUGGAAACGCGUUUCCCUCCUAAGGAGUAGCCUGCGGGUUUGAGUCCCGUACGGCACG, the figure is not above 0.5; as for GUUCCGUUGGCGUAAUGGUAACGCGUCUCCUUCCUAAGGAGAAGACUGGGGGUUCGAGUACCGUACGGAACG, not above 0.5.
As for GUUCCGUCGGCGUAAUGGUAACGCGUCUACCUCGUGAGGCGAAGACAGCGGGUUCGAGUCCGGUACGAAACG, the figure is 0.537; as for GUUCCGUUGGCGUAAUGGUAACGCGUAUCCCUCCUGAGGAGGAGACUGCGGGUUCGAGUCCCGUAUGGAACG, not above 0.5; as for GUUCCGUUCGCGUAAUGGUAACGCGUCUCCCUCCUAAGGAGAAGAUUGUGGGUUCGAGUCCCGUACGGAACG, 0.692.
The same measure for GUUCCGUUGCCGUAAUGGUAAAGGGUCUCCCUCCUAAGGAGAAGACUGCGGGUUCGAGUCCCGUACGGACCG: 0.531.
In the case of GUUCCGUUGGCGUCAUCGUAGCGCGUCUCCCACUUAAGGAGAAGACUGCGGGUUCGAGUCCCGUACGGAACG, the yeast fitness is not above 0.5.
Regarding GUUCCGUUGGCGUAAUGGUAGCGCGUCUCCCUCCUAAGGAGCAGACUGCGGGUUCGAGUCCCGUACGGAUCG, the yeast fitness stood at 0.761.
On to GUUCUGUUGGCGUAAUGGUAACGCGCCUCCCUCCUAAGGAGAAGACUGCGGGUUCGAGUCCCGUACGGAUCG, for which the yeast fitness is 0.723.
In the case of GUUUGGUUGGCGUAAUGGUAACGCGUCCCCCUCCUAAGGAGAAGACUGCGGGUUCGAGUCCCGUACGGAACG, the yeast fitness was found to be 0.783.
As for GUUCCGUUGGUGUAAUGGUAACGCGUCUCCUUCCUAAGGAGAAGACUGCGGGUUCGAGUCCCGUAUGGAACG, the figure is 0.742; as for GUACCGUUGGCGUAAUGGUAACGCGUCUCCCUCCUAAGGAGAAGAAUGCGGGUUCAAGUCCCGUACGGAACG, 0.713.
Turning to GUUCCGCUGGCGUAAUGGUAACACGUCUCCCUCCUAAGGAGAAGACUGCGGGUUCCAGUCCCGUACGAAACG, the yeast fitness is not above 0.5.
For GUUGCGUUCGCGUAAUGGUAACGCGUCUCCCUCCUAAGGAGUAGACUGCGGGUUGGAGUCCCGUACGGAACG, the yeast fitness is not above 0.5.
The same measure for GUUCCGUUGGCGUACUGGUAACGCGUCUCACUCCUAAGGAGAAGACUGCGGGUUCGGGUCCCGUACGGCACG: not above 0.5.
As for GUUCCGUUGGCGUGAGGGUAACGCGUCUCCCUCCUAAGGAGAAGACUGCGGGUUCGAGUCCCGUACGGAACG, the figure is 0.742; as for GUUUCGUUGGCGUAAUGGUAACGCGUCUCACUCCUAAGGAGUAGACUGCGGGUUCGAGUCCCGUACGGAACG, 0.529.
As to GUUCCGUUAGCGUAAUGGUAACACGUCUCCCUCCUAAGGAGAAGACUGCGGGUUCGAGUCCCGUACGGAACG, the yeast fitness amounted to 0.825.
The same measure for GUUCCGUUGGCGUAAUGGUAACGCGUCUCCCUCCUAAGUAGAAGACUGCGGAUUCGAGUCCCGUACGGAACG: 0.779; for GUUCCGUUAGCGUAAUGGUAACGAGUCUCCCUCCUAAGGAGAAGACUGCGGGUUCGAGACCCGUACAGAACG: not above 0.5.
As for GUUCCGUUGGCGUAGUAGUAACGCGUCUCCCUCCUAAGGAGAAGACUGCGGGUUCGAGUCCCGUGCGGAACG, the figure is not above 0.5.
Consider GUUGCGUUGGGGUAAUGGUAACGCGUCUCCCUCCUAAGGAGAAGACUGCGGGUUCGAGUCCCGUCCGGAACG, for which the yeast fitness came out at 0.576.
Take GUUCCGUAGGCGUAAUGGUAACGUGUCCCCCUCCUAAGGCGAAGACUGCGGGUUCGAGUCCCGUACGGAACG: the yeast fitness is not above 0.5.
GUUCCGUUGGCGUAAUGGUAACGGGUCUCCCUCCUAGGGAGAAGACUGCGGGUUCGAGUCCCCUAGGGAACG: the yeast fitness was not above 0.5.
As for GUUCCGUUGACGUAAUGGCAACGCGUCUCCCUCCUGAGGAGAAGACUAGGGGUUCGAGUCCCGUACGGAACG, the figure is not above 0.5; as for GUUCCGUUGGCGUAAUGGUAACGCGUCUCCCUCCUAAGGAAAAGACUGUGGGUUCGAGUGCCGUGCGGAACG, 0.635.
As for GUUCCGUUGGCGUAAUGGUAACGCGUCUCCCUACUAAGGGGGAGACUGCGGGUUCGAGUCCCGUACGGAACG, the figure is 0.564.
